# Measurements as given in PubChem BioAssay AID652287 (Sanford-Burnham Center for Chemical Genomics, 2013).
# Values joined by “and” are separate entries in the source; they are usually repeats but may differ in a detail not shown here. Equal entries are not always repeated. Active and inactive are the calls of the source.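 How the source made its calls: active means compounds with IC50 of 20 µM or lower; inactive means the rest.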
# Molecular target: Fatty acid synthase (Homo sapiens) (UniProt P49327)
# Test: FAS thioesterase domain inhibitors, SAR follow-up, biochemical, endpoint fluorescence, OMFH substrate, round 2, powder samples (AID 652287)
# Details: recombinant FAS-TE, OMFH fluorogenic substrate
# Outline: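 material = fatty acid synthase thioesterase domain (FAS-TE) enzyme | input = FAS-TE at 0.9 µM | buffer or medium = 100 mM Tris-HCl pH 7.5 plus NaCl, TCEP, Brij35, sarcosine | doses = compound dose series, 5.5% DMSO | incubation = enzyme reaction 60 min at room temperature | detection = endpoint fluorescence, excitation 480 nm, emission 540 nm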
# Fatty acid synthase (Homo sapiens), sequence (P49327 whole entry, looked up, the tested form may be a part): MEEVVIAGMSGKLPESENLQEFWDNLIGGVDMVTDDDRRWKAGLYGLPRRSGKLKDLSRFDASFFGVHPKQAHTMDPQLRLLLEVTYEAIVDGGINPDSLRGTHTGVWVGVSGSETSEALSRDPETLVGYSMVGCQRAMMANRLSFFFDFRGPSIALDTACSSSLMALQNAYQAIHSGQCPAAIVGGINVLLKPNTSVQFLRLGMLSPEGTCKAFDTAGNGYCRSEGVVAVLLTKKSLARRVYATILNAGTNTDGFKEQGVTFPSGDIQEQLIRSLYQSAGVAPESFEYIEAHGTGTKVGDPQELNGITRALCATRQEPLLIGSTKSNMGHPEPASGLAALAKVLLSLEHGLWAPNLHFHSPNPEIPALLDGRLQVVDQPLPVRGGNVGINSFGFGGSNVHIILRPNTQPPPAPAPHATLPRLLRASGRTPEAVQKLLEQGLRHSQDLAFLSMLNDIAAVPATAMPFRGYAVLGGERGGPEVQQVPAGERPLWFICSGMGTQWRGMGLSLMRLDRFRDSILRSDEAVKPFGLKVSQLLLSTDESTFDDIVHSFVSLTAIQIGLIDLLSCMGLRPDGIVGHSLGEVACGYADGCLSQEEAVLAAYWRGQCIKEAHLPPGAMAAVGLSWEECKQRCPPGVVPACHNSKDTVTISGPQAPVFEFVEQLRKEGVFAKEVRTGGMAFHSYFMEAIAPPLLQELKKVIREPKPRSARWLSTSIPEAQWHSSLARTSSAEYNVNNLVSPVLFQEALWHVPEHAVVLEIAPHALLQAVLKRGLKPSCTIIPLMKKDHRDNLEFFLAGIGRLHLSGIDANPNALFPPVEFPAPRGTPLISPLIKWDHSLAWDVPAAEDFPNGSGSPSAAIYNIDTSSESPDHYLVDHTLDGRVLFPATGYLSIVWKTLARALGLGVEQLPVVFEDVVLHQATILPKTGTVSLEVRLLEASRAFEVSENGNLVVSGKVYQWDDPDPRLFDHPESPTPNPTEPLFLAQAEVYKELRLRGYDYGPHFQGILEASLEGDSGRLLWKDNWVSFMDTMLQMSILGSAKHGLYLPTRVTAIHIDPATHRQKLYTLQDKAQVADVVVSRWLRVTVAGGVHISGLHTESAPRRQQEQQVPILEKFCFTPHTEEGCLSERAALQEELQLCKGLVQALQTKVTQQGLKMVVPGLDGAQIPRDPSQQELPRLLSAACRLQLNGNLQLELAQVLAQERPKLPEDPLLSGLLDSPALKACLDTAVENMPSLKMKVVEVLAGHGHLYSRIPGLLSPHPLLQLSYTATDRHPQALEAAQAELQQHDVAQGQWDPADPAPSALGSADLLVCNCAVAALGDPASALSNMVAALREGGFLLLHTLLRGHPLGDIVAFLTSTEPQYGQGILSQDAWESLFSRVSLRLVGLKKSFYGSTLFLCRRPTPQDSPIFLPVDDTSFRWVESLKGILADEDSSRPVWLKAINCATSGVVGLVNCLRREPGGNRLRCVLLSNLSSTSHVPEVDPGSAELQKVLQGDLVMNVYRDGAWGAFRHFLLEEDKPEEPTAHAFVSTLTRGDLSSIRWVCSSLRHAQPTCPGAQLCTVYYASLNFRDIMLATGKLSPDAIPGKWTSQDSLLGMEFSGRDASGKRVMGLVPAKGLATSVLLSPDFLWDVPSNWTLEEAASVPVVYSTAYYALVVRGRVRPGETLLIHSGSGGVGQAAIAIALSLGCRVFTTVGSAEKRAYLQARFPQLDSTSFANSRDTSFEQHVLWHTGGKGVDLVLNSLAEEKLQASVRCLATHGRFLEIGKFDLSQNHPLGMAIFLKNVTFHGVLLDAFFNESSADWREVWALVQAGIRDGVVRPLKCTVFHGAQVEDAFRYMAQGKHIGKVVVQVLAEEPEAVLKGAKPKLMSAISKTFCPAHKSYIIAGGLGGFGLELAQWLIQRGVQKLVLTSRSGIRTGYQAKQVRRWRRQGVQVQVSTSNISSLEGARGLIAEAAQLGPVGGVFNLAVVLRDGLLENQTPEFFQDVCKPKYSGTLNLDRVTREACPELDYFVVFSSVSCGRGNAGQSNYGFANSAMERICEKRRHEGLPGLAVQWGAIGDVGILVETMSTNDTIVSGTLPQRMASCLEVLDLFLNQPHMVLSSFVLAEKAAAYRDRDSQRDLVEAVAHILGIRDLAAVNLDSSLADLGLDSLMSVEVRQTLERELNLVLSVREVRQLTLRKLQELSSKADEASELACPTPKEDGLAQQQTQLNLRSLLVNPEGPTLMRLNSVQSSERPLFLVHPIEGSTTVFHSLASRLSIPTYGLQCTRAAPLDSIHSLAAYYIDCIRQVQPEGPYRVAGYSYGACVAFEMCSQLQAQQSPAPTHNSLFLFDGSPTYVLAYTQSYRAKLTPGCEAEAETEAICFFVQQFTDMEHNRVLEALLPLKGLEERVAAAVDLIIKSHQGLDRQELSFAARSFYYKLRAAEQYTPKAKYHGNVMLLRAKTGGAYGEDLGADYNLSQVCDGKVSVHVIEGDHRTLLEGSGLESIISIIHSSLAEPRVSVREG
row,SMILES,IC50
1,CC1CCN(S(=O)(=O)c2ccc(-c3csc(NC(=O)C(C)C)n3)cc2)CC1,511 nM
2,CN(Cc1ccc(C(C)(C)C)cc1)C(=O)Cc1ccc(S(=O)(=O)N2CCOCC2)s1,343 nM
3,CCCCCCCCCCC[C@H](C[C@@H]1OC(=O)[C@H]1CCCCCC)OC(=O)[C@@H](NC=O)C(C)C,107 nM
4,CCCCC(=O)Nc1nc(-c2ccc(S(=O)(=O)N3CCOCC3)cc2)cs1,204 nM
5,CCCCCCC(=O)Nc1nc(-c2ccc(S(=O)(=O)N3CCCCC3C)cc2)cs1 (stereo not drawn),4320 nM
6,CCCCCC(=O)Nc1nc(-c2ccc(S(=O)(=O)N3CCCCC3C)cc2)cs1 (stereo not drawn),580 nM
7,CCC(C)C(=O)Nc1nc(-c2ccc(S(=O)(=O)N3CCCCC3C)cc2)cs1 (stereo not drawn),285 nM
8,CCCCCC(=O)Nc1nc(-c2ccc(S(=O)(=O)N3CCCC3)cc2)cs1,141 nM
9,CCCCC(=O)Nc1nc(-c2ccc(S(=O)(=O)N3CCCCC3C)cc2)cs1 (stereo not drawn),382 nM
10,CCC(C)C(=O)Nc1nc(-c2ccc(S(=O)(=O)N3CCC(C)CC3)cc2)cs1 (stereo not drawn),409 nM
11,CC(C)CC(=O)Nc1nc(-c2ccc(S(=O)(=O)N3CCC(C)CC3)cc2)cs1,inactive
12,CCC(CC)C(=O)Nc1nc(-c2ccc(S(=O)(=O)N(CC)CC)cc2)cs1,328 nM
13,CCCCCCC(=O)Nc1nc(-c2ccc(S(=O)(=O)N3CCC(C)CC3)cc2)cs1,4470 nM
14,Cn1c(SCC(=O)Nc2ncc(C(F)(F)F)cc2Cl)nnc1-c1ccc(Cl)cc1,686 nM
15,CCCCCC(=O)Nc1nc(-c2ccc(S(=O)(=O)N(CC)CC)cc2)cs1,196 nM
16,CC(C)CC(=O)Nc1nc(-c2ccc(S(=O)(=O)N3CCCC3)cc2)cs1,1640 nM
17,CCCCCCC(=O)Nc1nc(-c2ccc(S(=O)(=O)N3CCCC3)cc2)cs1,846 nM
18,CCC(C)C(=O)Nc1nc(-c2ccc(S(=O)(=O)N(CC)CC)cc2)cs1 (stereo not drawn),1130 nM and 154 nM
19,CCC(CC)C(=O)Nc1nc(-c2ccc(S(=O)(=O)N3CCC(C)CC3)cc2)cs1,1830 nM
20,CCCCCCC(=O)Nc1nc(-c2ccc(S(=O)(=O)N(CC)CC)cc2)cs1,1390 nM
21,CCCCCC(=O)Nc1nc(-c2ccc(S(=O)(=O)N3CCC(C)CC3)cc2)cs1,745 nM
22,CCC(C)C(=O)Nc1nc(-c2ccc(S(=O)(=O)N3CCCC3)cc2)cs1 (stereo not drawn),145 nM
23,CCC(CC)C(=O)Nc1nc(-c2ccc(S(=O)(=O)N3CCCC3)cc2)cs1,257 nM
